TRPC4 potent – allosteric potentiators of mouse TRPC4 channel. Q9QUQ5. HEK293 TRPC4beta/mu-opioid, DAMGO EC20, Fluo-4 Ca2+ flux; active compounds read high. B-score at 10 µM. 310,000 tested, 0.42% active. AID 2227;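 active = B-score of calcium response area above 5 SD of library B-scores, with initial fluorescence ratio within 5 SD of library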;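 also: B-score of integrated fluorescence ratio over time as area under calcium response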
Target sequence (Q9QUQ5 whole entry, looked up): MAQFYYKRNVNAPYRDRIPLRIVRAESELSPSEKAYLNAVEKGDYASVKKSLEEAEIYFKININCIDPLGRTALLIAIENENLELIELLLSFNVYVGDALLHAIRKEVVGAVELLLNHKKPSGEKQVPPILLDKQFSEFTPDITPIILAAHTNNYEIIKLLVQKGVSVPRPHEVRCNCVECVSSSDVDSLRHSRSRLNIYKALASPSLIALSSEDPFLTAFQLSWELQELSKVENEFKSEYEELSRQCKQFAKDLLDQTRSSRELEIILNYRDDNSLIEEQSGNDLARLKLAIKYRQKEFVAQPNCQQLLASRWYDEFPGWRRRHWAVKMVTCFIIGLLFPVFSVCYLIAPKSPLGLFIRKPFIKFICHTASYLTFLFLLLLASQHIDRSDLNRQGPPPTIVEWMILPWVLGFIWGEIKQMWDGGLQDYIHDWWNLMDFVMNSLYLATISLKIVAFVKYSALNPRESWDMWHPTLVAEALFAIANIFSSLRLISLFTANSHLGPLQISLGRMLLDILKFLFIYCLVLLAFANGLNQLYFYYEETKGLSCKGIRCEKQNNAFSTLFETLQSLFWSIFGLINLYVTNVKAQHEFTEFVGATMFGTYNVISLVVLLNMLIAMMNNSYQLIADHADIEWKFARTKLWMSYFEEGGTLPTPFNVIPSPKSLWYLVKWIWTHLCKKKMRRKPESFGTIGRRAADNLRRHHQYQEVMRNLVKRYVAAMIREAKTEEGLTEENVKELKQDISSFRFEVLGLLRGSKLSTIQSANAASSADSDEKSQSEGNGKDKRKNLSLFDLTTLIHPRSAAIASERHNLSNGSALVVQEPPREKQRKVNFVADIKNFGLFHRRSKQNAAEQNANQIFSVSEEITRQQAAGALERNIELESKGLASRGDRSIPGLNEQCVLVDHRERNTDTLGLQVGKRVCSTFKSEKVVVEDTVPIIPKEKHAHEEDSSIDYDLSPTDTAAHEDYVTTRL
TRPC6 inh – mouse TRPC6 channel inhibition. 310,000 tested, 1.1% active. B-score at 10 µM. HEK293-TRPC6, membrane potential dye, ACh-evoked depolarization; active compounds read low. Q61143;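 active = B-score under library mean minus 3 SD, initial fluorescence not abnormally high, positive integrated signal ratio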;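 also: B-score derived from integrated fluorescence ratio over the kinetic read; more negative B-score means stronger inhibition of depolarization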
TRPC4 block – TRPC4 (mouse) channel inhibition | AID 2247 | 300,000 tested, 0.39% active | B-score at 10 µM | Q9QUQ5 | HEK293 TRPC4beta/mu-opioid, DAMGO-evoked Fluo4 calcium flux; active compounds read low;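 active = B-score over 3 SD under the library average, no early fluorescence shift, positive overall ratio signal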
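Assay system: TRPC4beta/mu-opioid receptor HEK293 cell line; compound dosing: single concentration per test compound; detection: Fluo4 Ca2+ flux fluorescence; evaluation: per-well B score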
TRPC4 act – TRPC4 (mouse) channel activation; Q9QUQ5; HEK293 TRPC4beta/mu-opioid, Fluo4 calcium fluorescence; active compounds read high; B-score at 10 µM; 310,000 tested, 0.49% active; AID 2237;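 active = B-score above 5 SD of library B-scores, and initial fluorescence ratio not above library mean plus 5 SD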;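 also: positive B-score marks a calcium rise read as TRPC4 activation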
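system = HEK293 cells stably co-expressing mouse TRPC4beta and mu-opioid receptor | schedule = Fluo4 dye loading 45 min at room temperature, 110 s recording | measure = B-scored integrated calcium fluorescence ratio | signal = Fluo4 calcium-sensitive dye fluorescence, kinetic, 1 Hz baseline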
TRPC6 activator – mouse TRPC6 channel activation | HEK293-TRPC6 membrane potential dye fluorescence; active compounds read high | AID 2550 | 310,000 tested, 0.13% active | B-score at 10 µM;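 active = B-score of the integrated fluorescence ratio above library mean plus 3 SD, and starting fluorescence ratio within library mean plus 5 SD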;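 also: higher score means more depolarization so channel activation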
CR mimetic SO – lowers age-related superoxide in aged yeast cells. S. cerevisiae aged cells, superoxide DHE fluorescence; active compounds read low. 330,000 tested, 0.18% active. superoxide response (% of plate mean), % at 10 µM;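 active = superoxide response under a set limit, about three screen SD below normal, cut at about 65% in these data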;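 also: yeast aged for seven days with compound at 30 °C before DHE staining; 100% = average MFI of all compound-treated wells on the plate with controls excluded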
TRPC4 sel inh 2 – second selectivity test of TRPC6 inhibitors: effect on mouse TRPC4. shares compounds with TRPC6 inh. HEK293 TRPC4/MOR, membrane potential dye fluorescence; channel activated by saturating DAMGO dose. inhibition, % at 10 µM. 920 tested, 42% active. AID 2776;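 active = compounds whose fluorescence signal differed from control wells by over 3 SD, either direction, in both duplicate plates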
TRPC4 spec – mouse TRPC4 off-target activity of TRPC6 inhibitors; shares compounds with TRPC6 inh; HEK293 TRPC4/mu-opioid, membrane potential fluorescence; activity change, negative = inhibition, % at 10 µM; 920 tested, 61% active; AID 2777;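 active = rise or fall in signal beyond 3 SD of buffer-only wells in both replicate plates, either sign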;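 also: integrated kinetic ratio of fluorescence range over baseline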
HEK293 MPD ctr 2-1 – parental HEK293 nonspecific activity of TRPC6 inhibitors, second screen | AID 2779 | parental HEK293 membrane potential dye fluorescence; maximal acetylcholine challenge after compound addition | shares compounds with TRPC6 inh | 920 tested, 31% active | signal change vs control, % at 10 µM;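 active = membrane potential signal moving either way by over 3 SD of the maximum-effect control, in both duplicate plates, meaning non-specific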
HEK293 MPD ctr-1 – counter-screen for TRPC6 inhibitors: effect in parental HEK293 cells. shares compounds with TRPC6 inh. 920 tested, 60% active. membrane potential signal change, % at 10 µM. parental HEK293 membrane potential dye fluorescence;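 active = membrane potential signal shifting up or down by more than 3 SD of buffer-only wells, on both duplicate plates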
HEK293 MPD ctr-2 – checks TRPC6 modulator effects in parental HEK293 cells | membrane potential signal change, % at 10 µM | membrane potential dye fluorescence | shares compounds with TRPC6 inh | AID 488924 | 2,400 tested, 51% active;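 active = membrane potential signal moves up or down beyond 5 SD from buffer-only wells, on both duplicate plates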
HEK293 MPD ctr 2-2 – second counter-screen for TRPC6 modulators: effect in parental HEK293 cells | AID 488926 | inhibition, % at 10 µM | membrane potential dye fluorescence; after compound, maximal acetylcholine stimulation | shares compounds with TRPC6 inh | 2,400 tested, 14% active;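 active = membrane potential signal drops by more than 5 SD from the mean control signal, in both duplicate plates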;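 also: plate controls were acetylcholine ECmax control wells for no effect and buffer only wells for full effect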
TRPC4 ctr mod – mouse TRPC4 off-target activity of TRPC6 modulators; HEK293 TRPC4/mu-opioid, membrane potential fluorescence; 2,400 tested, 69% active; percent change from control (negative = decrease, positive = increase), % at 10 µM; shares compounds with TRPC6 inh;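 active = membrane potential signal moved up or down beyond 5 SD of buffer control wells, in both duplicate plates, actives on both sides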;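 also: plate controls were assay buffer wells for no effect and DAMGO maximal-effect wells for full effect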
TRPC4/MOR inh 2 – second selectivity test of TRPC6 modulators against mouse TRPC4; HEK293 TRPC4/mu-opioid, membrane potential dye fluorescence; stimulated with maximal-effect DAMGO; AID 488928; 2,400 tested, 55% active; inhibition, % at 10 µM; shares compounds with TRPC6 inh;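 active = drop in membrane potential signal beyond 5 SD of the control wells in both duplicate plates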;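 also: TRPC4 counter screen for TRPC6 hits run under conditions tuned for TRPC6 not TRPC4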
TRPC6 inh conf – confirmation of mouse TRPC6 inhibitors; shares compounds with TRPC6 inh; 3,300 tested, 43% active; inhibition, % at 10 µM; AID 488960; HEK293-TRPC6, membrane potential dye, ACh-evoked depolarization;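 active = fluorescence ratio falls more than 5 SD below the full-stimulation control mean, in both duplicate runs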;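 also: integrated fluorescence ratio of peak minus minimum over baseline after agonist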
TRPC6 act confirm – mouse TRPC6 activator confirmation. HEK293-TRPC6 membrane potential dye fluorescence, FDSS. activation, % at 10 µM. shares compounds with TRPC6 inh. 2,800 tested, 11% active. AID 488961;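 active = ratio signal rise beyond 5 SD above unstimulated control wells' mean, seen in both duplicate runs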;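 also: plate controls were buffer EC0 wells for no effect and acetylcholine ECmax response for full effect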
An asterisk follows results filed as active; i = inactive; x = not tested or not shown. An excerpt weighted towards active compounds, which were near 2.3% of everything screened.

SMILES | TRPC4 potent | TRPC6 inh | TRPC4 block | TRPC4 act | TRPC6 activator | CR mimetic SO | HEK293 MPD ctr-2 | HEK293 MPD ctr 2-2 | TRPC4 ctr mod | TRPC4/MOR inh 2 | TRPC6 inh conf | TRPC6 act confirm | others
COc1ccc(/C=C2\SC(=O)N(CCCC(=O)Nc3ccc(C(=O)O)cc3)C2=O)cc1OC | i | i | i | i | i | 97 | x | x | x | x | x | x
CCN(CC)CC#CCC(O)(c1ccccc1)C1CCCC1 (centres undefined) | i | -6.5* | i | i | i | 85 | 156%* | 100%* | 30%* | i | 75%* | x
OCC1(Cc2ccccc2Cl)CCN(C/C=C/c2ccccc2)CC1 | i | -5.3* | i | i | i | 94 | 132%* | i | 25%* | 60%* | i | x
O=C(/C=C/c1ccc(N2CCC(c3ccccc3)=N2)cc1)c1ccccc1 | i | i | i | i | 15* | 107 | 350%* | i | 80%* | i | i | 46%*
COc1cc(/C=C2\C(=O)ON=C2c2ccccc2)cc(Br)c1O | i | i | i | i | 16* | 92 | 906%* | i | 74%* | i | i | 148%*
O=c1[nH]c(SCc2ccccc2Cl)nc2c1CCC2 | i | i | i | i | i | 106 | x | x | x | x | x | x
Cc1cc(Cl)ccc1C(=O)C1CCCN(C(=O)c2cc(C(C)C)no2)C1 (centres undefined) | i | -6.2* | i | i | i | 91 | 98%* | i | 20%* | i | 48%* | x
Cc1ccc(O)c(C(=O)c2cc(C#N)c(=O)n(-c3nccs3)c2)c1 | i | i | i | i | 31* | 104 | 435%* | i | 164%* | 58%* | i | 86%*
CCc1noc(C)c1C(=O)Nc1ccc(C)c(S(=O)(=O)N2CCCCCC2)c1 | i | i | i | i | i | 101 | x | x | x | x | x | x
COC(=O)c1oc2ccccc2c1NC(=O)CN1CCCC1 | i | i | i | i | i | 100 | x | x | x | x | x | x
CC[N+](C)(CC)CCOC(=O)C1c2ccccc2Oc2ccccc21 | x | x | x | x | x | 97 | x | x | x | x | x | x
COc1ccc(C(=O)COc2ccc(F)cc2)c(O)c1 | i | i | i | i | i | 109 | x | x | x | x | x | x
COc1ccc(C2=NCCc3cc(OC)c(OC)cc32)cc1 | i | i | i | i | i | 92 | x | x | x | x | x | x

High-throughput results deposited in PubChem BioAssay by several laboratories.
